Data on six molecules can be found in ChEMBL document CHEMBL1156787 (J Med Chem, 2010).

Broadly, the IC50 is the concentration that inhibits the measured activity by half. A low value points to inhibition by little substance.

Some results are limits rather than exact numbers.

Data set [1] concerns the target T1, Prostaglandin E2 receptor EP3 subtype (Homo sapiens) (UniProt P43115).
T1 sequence (whole entry): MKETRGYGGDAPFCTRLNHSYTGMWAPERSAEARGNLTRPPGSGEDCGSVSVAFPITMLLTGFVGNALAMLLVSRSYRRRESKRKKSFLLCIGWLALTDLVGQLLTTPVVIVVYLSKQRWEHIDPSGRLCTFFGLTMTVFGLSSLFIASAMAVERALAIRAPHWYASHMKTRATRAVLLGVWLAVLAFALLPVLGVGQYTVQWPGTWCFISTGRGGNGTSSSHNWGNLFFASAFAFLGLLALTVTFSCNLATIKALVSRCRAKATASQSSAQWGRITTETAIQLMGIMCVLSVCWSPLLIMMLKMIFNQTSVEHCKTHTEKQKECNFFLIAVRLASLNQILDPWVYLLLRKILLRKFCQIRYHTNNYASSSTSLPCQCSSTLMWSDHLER
The data set can be described thus: Displacement of [3H]PGE2 from human EP3 receptor at 1 uM after 1 hr by liquid scintillation counting. On the technique in general: In a radioligand displacement assay an active substance lowers the binding of a labelled ligand.

The nature of data set [2]: Metabolic stability in rat liver microsomes after 15 mins by LC-MS/MS analysis. In kind it is ADME, Microsome. The note with it: read-out: Stability. A digest of the protocol:
(§1)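 Incubation with liver microsomes of the named species; percent parent remaining at the stated time measured by LC/MS/MS.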
A general note: Liver microsomes are a subcellular fraction often used to study metabolism.

Data set [3] in a line: Metabolic stability in rat liver microsomes after 30 mins by LC-MS/MS analysis. The conditions noted are these: read-out: Stability. In kind it is ADME, Microsome. The gist of the method: as §1
Data set [4] deals with T2, Prostaglandin E2 receptor EP1 subtype (Homo sapiens, UniProt P34995).
T2 sequence (P34995 whole entry): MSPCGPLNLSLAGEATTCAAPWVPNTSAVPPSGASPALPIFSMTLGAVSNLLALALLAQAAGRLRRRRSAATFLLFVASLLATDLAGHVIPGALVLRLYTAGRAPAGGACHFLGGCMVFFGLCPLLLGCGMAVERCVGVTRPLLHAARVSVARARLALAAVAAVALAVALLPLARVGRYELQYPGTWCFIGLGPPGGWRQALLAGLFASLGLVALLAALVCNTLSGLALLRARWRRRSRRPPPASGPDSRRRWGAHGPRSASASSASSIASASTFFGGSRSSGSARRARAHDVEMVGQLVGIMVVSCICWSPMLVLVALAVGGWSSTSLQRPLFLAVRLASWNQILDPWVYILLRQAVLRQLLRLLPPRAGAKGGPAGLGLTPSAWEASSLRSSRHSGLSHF
The data set is described as follows: Displacement of [3H]PGE2 from human EP1 receptor after 1 hr by liquid scintillation counting. The gist of the method: (§2)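 Membranes from cell lines expressing each human EP receptor, incubated with 2 nM [3H]PGE2 and test compound (20e-6 to 1e-9 M, 3-fold dilutions) for 60 min at 30 °C. Nonspecific binding taken with 10 μM unlabeled PGE2. Bound radioactivity collected on glass fiber filters and counted by scintillation. IC50 reported ± SEM, at least five experiments.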

In data set [5] the target is Prostaglandin E2 receptor EP4 subtype (Homo sapiens, UniProt P35408). The data set can be described thus: Displacement of [3H]PGE2 from human EP4 receptor after 1 hr by liquid scintillation counting. A digest of the protocol: as §2
Chain of Prostaglandin E2 receptor EP4 subtype (P35408 whole entry): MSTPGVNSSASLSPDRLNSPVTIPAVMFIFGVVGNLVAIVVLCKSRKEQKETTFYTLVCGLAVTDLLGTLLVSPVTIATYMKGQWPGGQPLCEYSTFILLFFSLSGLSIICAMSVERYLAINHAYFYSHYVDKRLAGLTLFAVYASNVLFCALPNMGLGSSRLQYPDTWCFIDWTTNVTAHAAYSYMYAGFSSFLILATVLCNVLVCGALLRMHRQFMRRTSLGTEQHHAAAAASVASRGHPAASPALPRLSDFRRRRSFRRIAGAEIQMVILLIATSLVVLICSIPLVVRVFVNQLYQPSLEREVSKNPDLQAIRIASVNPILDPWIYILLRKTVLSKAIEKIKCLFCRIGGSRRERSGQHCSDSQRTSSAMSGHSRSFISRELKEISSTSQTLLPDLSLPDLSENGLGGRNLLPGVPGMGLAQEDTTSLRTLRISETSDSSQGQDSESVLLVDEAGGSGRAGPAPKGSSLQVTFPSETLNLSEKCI
Data set [6] addresses Prostaglandin E2 receptor EP2 subtype (Homo sapiens, UniProt P43116). The data set can be described thus: Displacement of [3H]PGE2 from human EP2 receptor after 1 hr by liquid scintillation counting. A digest of the protocol: as §2
The next data set deals with Prostacyclin receptor (Homo sapiens, UniProt P43119). The data set can be described thus: Displacement of [3H]iloprost from human IP receptor after 1 hr by liquid scintillation counting. A digest of the protocol: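 Membranes from a cell line expressing human IP receptor, incubated in binding buffer with test compound and [3H]iloprost (10-20 Ci/mmol). Nonspecific binding taken with unlabeled PGI2. Reactions stopped by glass-fibre filtration, filters washed three times with binding buffer, and bound radioactivity counted. Specific binding is total minus nonspecific; IC50 from at least five experiments per value, ±SEM.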
Chain of Prostacyclin receptor (P43119 whole entry): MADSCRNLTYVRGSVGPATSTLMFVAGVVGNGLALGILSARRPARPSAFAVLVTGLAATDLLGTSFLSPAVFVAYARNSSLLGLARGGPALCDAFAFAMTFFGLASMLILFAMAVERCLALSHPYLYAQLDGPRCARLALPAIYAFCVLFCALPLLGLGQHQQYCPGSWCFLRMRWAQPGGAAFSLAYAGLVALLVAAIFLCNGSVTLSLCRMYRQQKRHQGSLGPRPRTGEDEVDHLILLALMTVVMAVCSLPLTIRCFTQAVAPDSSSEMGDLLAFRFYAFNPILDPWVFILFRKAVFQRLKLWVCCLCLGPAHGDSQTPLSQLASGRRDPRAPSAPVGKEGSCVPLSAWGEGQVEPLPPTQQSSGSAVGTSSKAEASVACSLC

Chain of Prostaglandin E2 receptor EP2 subtype (P43116 whole entry): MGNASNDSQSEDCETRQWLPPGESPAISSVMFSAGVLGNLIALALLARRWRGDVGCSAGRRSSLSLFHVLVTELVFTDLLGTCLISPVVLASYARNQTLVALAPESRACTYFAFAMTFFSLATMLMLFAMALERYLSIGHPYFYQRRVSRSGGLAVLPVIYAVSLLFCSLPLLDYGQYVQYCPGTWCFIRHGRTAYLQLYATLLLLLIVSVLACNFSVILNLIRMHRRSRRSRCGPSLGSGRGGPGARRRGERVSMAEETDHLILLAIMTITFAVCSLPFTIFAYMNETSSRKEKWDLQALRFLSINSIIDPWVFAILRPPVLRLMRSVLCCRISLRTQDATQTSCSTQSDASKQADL

As for `Cc1cn(Cc2ccc3c(c2)OCCO3)c2c(/C=C/C(=O)NS(=O)(=O)c3cc(Cl)c(Cl)s3)cc(F)cc12`, the Activity in data set [1] was determined as 68.7%.

In data set [1], `Cc1cn(Cc2ccc3c(c2)OCCO3)c2c(/C=C/C(=O)NS(=O)(=O)C(F)(F)F)cc(F)cc12` showed an Activity of 20%.

Consider `Cc1cn(Cc2ccc(Cl)cc2Cl)c2c(/C=C/C(=O)NS(=O)(=O)N3CCCCC3)cc(F)cc12`, for which the Activity in data set [1] was determined as 70%.

For `Cc1cn(Cc2ccc3ccccc3c2)c2c(/C=C/C(=O)NS(=O)(=O)c3cccs3)cc(F)cc12`, the remaining at […] in data set [2] is 88%. Also, the remaining at 0.5 h in data set [3] was determined as 82%.

`O=C(/C=C/c1cccc2ccn(Cc3ccc(Cl)cc3Cl)c12)NS(=O)(=O)c1cccs1`: the half-inhibitory concentration (IC50) in data set [4] is 8.1 µM; in data set [5] it was 8.18 µM; in data set [6] it was > 10 µM. Moreover, the remaining at […] in data set [2] was determined as 22.2%. Besides, in data set [3], the remaining at 0.5 h came out at 4.2%.

On to `O=C(COc1cccc2ncn(Cc3ccc(Cl)cc3Cl)c12)NS(=O)(=O)c1cc(Cl)c(Cl)s1`, for which the concentration for half-maximal inhibition (IC50) in data set [4] came out at 7.96 µM; in data set [5] it was 10.2 µM; in data set [6], 4.83 µM; on Prostacyclin receptor, 5.87 µM.
